Legend:
HeLa [1] = experiment: Induction of cell cycle arrest in human HeLa cells assessed as accumulation at G0/G1 phase at 1 uM incubated for 24 hrs by PI staining based flowcytometry analysis (reference value: 57 %); type: functional
HeLa [2] = experiment: Antiproliferative activity against human HeLa cells assessed as inhibition of cell proliferation incubated for 72 hrs by MTT assay; type: functional
How it was run: (§1)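 Cells seeded at 8 × 10³/well and held 18 h at 37 °C, 5% CO₂. Medium then replaced with compound at several concentrations for 72 h at 37 °C, followed by MTT viability read-out. GI50 is taken against cells given the maximum DMSO (0.25%), which is set as 100% viability. Dose-response curves come from at least three independent experiments run in triplicate and are reported as mean ± SE.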

HT-29 [3] = experiment: Antiproliferative activity against human HT-29 cells assessed as inhibition of cell proliferation incubated for 72 hrs by MTT assay; type: functional; how it was run: as §1
RS4-11 = experiment: Antiproliferative activity against human RS4-11 cells assessed as inhibition of cell proliferation incubated for 72 hrs by MTT assay; type: functional; how it was run: as §1
CCRF-CEM = experiment: Antiproliferative activity against human CCRF-CEM cells assessed as inhibition of cell proliferation incubated for 72 hrs by MTT assay; type: functional; how it was run: as §1
Choline kinase alpha [4] = biological target: T1, Choline kinase alpha (Homo sapiens, UniProt P35790); experiment: Binding affinity to human CKalpha1 assessed as dissociation constant by spectroflurometry
How it was run: (§2)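 Purified human CK (cloned as reported earlier) at 1 µM was titrated with compound in 25 mM Tris, 150 mM NaCl, pH 7.5 at 25 °C. Compound ranges were 0.1–10 µM for CKα1 and 0.5–200 µM for CKβ. Tryptophan quenching was read with excitation at 280 nm, emission 300–400 nm and 5 nm slits. DMSO-matched controls were run, and Kd was fitted to a single-site model. Results are given as mean ± SD.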
Target sequence in this assay (P35790 whole entry): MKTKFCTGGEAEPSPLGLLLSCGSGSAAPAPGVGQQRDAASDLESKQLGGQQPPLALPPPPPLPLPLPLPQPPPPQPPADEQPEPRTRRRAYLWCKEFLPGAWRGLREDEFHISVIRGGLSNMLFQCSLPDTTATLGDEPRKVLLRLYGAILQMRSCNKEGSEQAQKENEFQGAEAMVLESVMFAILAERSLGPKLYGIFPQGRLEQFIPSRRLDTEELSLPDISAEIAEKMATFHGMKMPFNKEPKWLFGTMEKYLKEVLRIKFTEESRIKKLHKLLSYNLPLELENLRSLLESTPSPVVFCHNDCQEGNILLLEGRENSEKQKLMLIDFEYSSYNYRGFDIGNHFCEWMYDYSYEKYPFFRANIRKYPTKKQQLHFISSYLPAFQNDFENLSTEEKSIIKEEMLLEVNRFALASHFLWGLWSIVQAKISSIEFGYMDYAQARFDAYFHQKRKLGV

[5] = biological target: Choline/ethanolamine kinase (Homo sapiens, UniProt Q9Y259); experiment: Binding affinity to human CKbeta assessed as dissociation constant by spectroflurometry; how it was run: as §2
Homo sapiens = species on record: Homo sapiens; experiment: Selectivity index, ratio of Kd for human CKbeta to Kd for human CKalpha1
Choline kinase alpha [6] = biological target: T1, Choline kinase alpha; experiment: (§3) Inhibition of human CKalpha1 assessed as reduction in 14C incorporation from [methyl-14C]choline to phosphatidylcholine at 10 uM using [methyl-14C]choline as substrate preincubated for 5 mins in presence of ATP and MgCl2 followed by substrate addition and measured after 10 mins by liquid scintillation counting method relative to control; conditions: time 15.0 min
How it was run: (§4)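 Purified human CKα1 (20 ng) in 100 mM Tris pH 8.5 with 10 mM MgCl₂ and 10 mM ATP, DMSO ≤0.1%, was preincubated 5 min at 37 °C. Reaction was started with 1 mM [methyl-¹⁴C]choline (4500 dpm/nmol), run 10 min at 37 °C and stopped in boiling water. Product was separated by silica TLC, scraped and scintillation-counted against DMSO controls. At least three experiments were run; IC50 was obtained from sigmoidal dose-response fits.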
Target sequence in this assay (P35790 whole entry, looked up): as the sequence (P35790 whole entry) above

Choline kinase alpha [7] = biological target: T1, Choline kinase alpha; experiment: as §3, with “at 30” for “at 10”; conditions: time 15.0 min; how it was run: as §4
Target sequence in this assay (P35790 whole entry, looked up): as the sequence (P35790 whole entry) above

Choline kinase alpha [8] = biological target: T1, Choline kinase alpha; experiment: as §3, with “[…]” for “phosphatidylcholine at 10 uM”; how it was run: as §4
Target sequence in this assay (P35790 whole entry): as above

[9] = Inhibition of [methyl-14C]choline uptake in human HT-29 cells at 10 uM incubated for 10 mins followed by removal of medium containing compound and subsequent addition of [methyl-14C]choline measured after 5 mins relative to control; type: functional; conditions: HT-29, 10 min
How it was run: (§5)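 Cells at 200,000/well were incubated for 10 min at 37 °C in medium with or without CKα1 inhibitor. The medium was then removed and cells were exposed to [methyl-¹⁴C]choline (31 Ci/mol) for 5 min at 37 °C. Uptake was stopped by aspiration and two ice-cold PBS washes containing choline. Inhibition is expressed as % of untreated control.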

[10] = Inhibition of [methyl-14C]choline uptake in human HT-29 cells at 30 uM incubated for 10 mins followed by removal of medium containing compound and subsequent addition of [methyl-14C]choline measured after 5 mins relative to control; type: functional; conditions: HT-29, 10 min; how it was run: as §5
[11] = Inhibition of [methyl-14C]choline uptake in human HepG2 cells at 10 uM incubated for 10 mins followed by removal of medium containing compound and subsequent addition of [methyl-14C]choline measured after 5 mins relative to control; type: functional; conditions: HepG2, 10 min; how it was run: as §5
[12] = Inhibition of [methyl-14C]choline uptake in human HepG2 cells at 30 uM incubated for 10 mins followed by removal of medium containing compound and subsequent addition of [methyl-14C]choline measured after 5 mins relative to control; type: functional; conditions: HepG2, 10 min; how it was run: as §5
HeLa [13] = experiment: Induction of cell cycle arrest in human HeLa cells assessed as accumulation at S phase at 1 uM incubated for 24 hrs by PI staining based flowcytometry analysis (reference value: 32.30 %); type: functional
HeLa [14] = experiment: Induction of cell cycle arrest in human HeLa cells assessed as accumulation at G2/M phase at 1 uM incubated for 24 hrs by PI staining based flowcytometry analysis (reference value: 10.7 %); type: functional
HeLa [15] = experiment: Induction of cell cycle arrest in human HeLa cells assessed as accumulation at G0/G1 phase at 2.5 uM incubated for 24 hrs by PI staining based flowcytometry analysis (reference value: 57 %); type: functional
HeLa [16] = experiment: Induction of cell cycle arrest in human HeLa cells assessed as accumulation at S phase at 2.5 uM incubated for 24 hrs by PI staining based flowcytometry analysis (reference value: 32.30 %); type: functional
HeLa [17] = experiment: Induction of cell cycle arrest in human HeLa cells assessed as accumulation at G2/M phase at 2.5 uM incubated for 24 hrs by PI staining based flowcytometry analysis (reference value: 10.70 %); type: functional
HT-29 [18] = experiment: Induction of cell cycle arrest in human HT-29 cells assessed as accumulation at G0/G1 phase at 1 uM incubated for 24 hrs by PI staining based flowcytometry analysis (reference value: 60.20 %); type: functional
HT-29 [19] = experiment: Induction of cell cycle arrest in human HT-29 cells assessed as accumulation at S phase at 1 uM incubated for 24 hrs by PI staining based flowcytometry analysis (reference value: 27.40 %); type: functional
HT-29 [20] = experiment: Induction of cell cycle arrest in human HT-29 cells assessed as accumulation at G2/M phase at 1 uM incubated for 24 hrs by PI staining based flowcytometry analysis (reference value: 12.40 %); type: functional
HT-29 [21] = experiment: Induction of cell cycle arrest in human HT-29 cells assessed as accumulation at G0/G1 phase at 2.5 uM incubated for 24 hrs by PI staining based flowcytometry analysis (reference value: 60.20 %); type: functional
HT-29 [22] = experiment: Induction of cell cycle arrest in human HT-29 cells assessed as accumulation at S phase at 2.5 uM incubated for 24 hrs by PI staining based flowcytometry analysis (reference value: 27.40 %); type: functional
HT-29 [23] = experiment: Induction of cell cycle arrest in human HT-29 cells assessed as accumulation at G2/M phase at 2.5 uM incubated for 24 hrs by PI staining based flowcytometry analysis (reference value: 12.40 %); type: functional
HT-29 [24] = experiment: Induction of apoptosis in human HT-29 cells measured for 48 hrs by annexin V-FITC and PI staining based flowcytometry analysis; type: functional, cell-based; conditions: dose 2.5-5 µM
How it was run: (§6)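 Treated cells were collected at different times, dual-stained with annexin V-FITC (phosphatidylserine exposure) and propidium iodide (DNA), and analysed by bi-parametric flow cytometry.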

HeLa [25] = experiment: Induction of apoptosis in human HeLa cells measured for 48 hrs by annexin V-FITC and PI staining based flowcytometry analysis; type: functional, cell-based; conditions: dose 2.5-5 µM; how it was run: as §6
HT-29 [26] = experiment: Induction of mitochondrial membrane potential loss in human HT-29 cells measured for 48 hrs by JC1 staining based flow cytometry analysis; type: functional, cell-based; conditions: dose 2.5-5 µM
How it was run: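 Cells were treated with compound, then stained with the fluorescent dye JC-1. Loss of mitochondrial membrane potential was monitored by flow cytometry.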

HT-29 [27] = experiment: Induction of apoptosis in human HT-29 cells at 2.5 to 5 uM by annexin V-FITC and PI staining based flowcytometry analysis; type: functional, cell-based; conditions: dose 2.5-5 µM, time 24-48 hrs, TDE = time-dependent effect; how it was run: as §6
HeLa [28] = experiment: Induction of apoptosis in human HeLa cells at 2.5 to 5 uM by annexin V-FITC and PI staining based flowcytometry analysis; type: functional, cell-based; conditions: dose 2.5-5 µM, time 24-48 hrs, TDE = time-dependent effect; how it was run: as §6
HeLa [29] = experiment: Induction of mitochondrial membrane potential loss in human HeLa cells by JC1 staining based flow cytometry analysis; conditions: dose 2.5-5 µM
HT-29 [30] = experiment: Induction of cell cycle arrest in human HT-29 cells assessed as increase accumulation of G0/G1 phase incubated for 24 hrs by PI staining based flowcytometry analysis; conditions: dose 1-2.5 µM

Choline/ethanolamine kinase, sequence (Q9Y259 whole entry): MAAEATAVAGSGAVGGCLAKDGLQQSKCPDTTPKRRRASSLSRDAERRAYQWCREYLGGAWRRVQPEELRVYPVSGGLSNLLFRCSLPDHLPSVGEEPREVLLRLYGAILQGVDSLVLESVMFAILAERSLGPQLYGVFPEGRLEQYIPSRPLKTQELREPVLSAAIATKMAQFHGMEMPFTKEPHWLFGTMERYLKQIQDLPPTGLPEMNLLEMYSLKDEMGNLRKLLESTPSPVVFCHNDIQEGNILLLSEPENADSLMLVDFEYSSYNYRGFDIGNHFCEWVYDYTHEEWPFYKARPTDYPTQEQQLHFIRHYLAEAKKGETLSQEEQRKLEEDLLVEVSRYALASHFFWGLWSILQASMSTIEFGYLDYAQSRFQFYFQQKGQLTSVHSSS

Work on Clc1ccc2c(N3CCCCCC3)cc[n+](Cc3ccc(-c4ccccc4)cc3)c2c1.[Br-] yielded an Activity (HeLa [1]) of 67.47%, a GI50 (HeLa [2]) of 360 nM and a GI50 (HT-29 [3]) of 90 nM. The GI50 (RS4-11) was 60 nM, the GI50 (CCRF-CEM) was 150 nM and the Kd (Choline kinase alpha [4]) was 370 nM. The Kd [5] was 63000 nM, the Ratio (Homo sapiens) was 171 and the inhibition (Choline kinase alpha [6]) was 74.4%. The inhibition (Choline kinase alpha [7]) was 94.4%, the IC50 (Choline kinase alpha [8]) was 6740 nM and the inhibition at 10 µM [9] was 86.9%. It also gave an inhibition at 30 µM [10] of 96.7%, an inhibition at 10 µM [11] of 88.2% and an inhibition at 30 µM [12] of 95.5%. For the same compound, the Activity (HeLa [13]) was 25.23%, the Activity (HeLa [14]) was 7.31% and the Activity (HeLa [15]) was 66.27%. For the same compound, the Activity (HeLa [16]) was 27.31%, the Activity (HeLa [17]) was 4.5% and the Activity (HT-29 [18]) was 88%. The Activity (HT-29 [19]) was 5.1%, the Activity (HT-29 [20]) was 6.9% and the Activity (HT-29 [21]) was 86.3%. The Activity (HT-29 [22]) was 5.8%, the Activity (HT-29 [23]) was 7.9% and the Activity (HT-29 [24]) was “Dose-dependent effect”. For the same compound, the Activity (HeLa [25]) was “Dose-dependent effect”, the Activity (HT-29 [26]) was “Dose-dependent effect” and the Activity (HT-29 [27]) was “Tde”. For the same compound, the Activity (HeLa [28]) was “Tde”, the Activity (HeLa [29]) was “Dose-dependent effect” and the Activity (HT-29 [30]) was “Dose-dependent effect”.

Source: ChEMBL document CHEMBL4706596, “Synthesis, biological evaluation, in silico modeling and crystallization of novel small monocationic molecules with potent antiproliferative activity by dual mechanism” (Eur J Med Chem, 2020)
